Test results taken from ChEMBL document CHEMBL4177768, “Synthesis and Biological Evaluation of Derivatives of Indoline as Highly Potent Antioxidant and Anti-inflammatory Agents” (J Med Chem, 2018).
Active and inactive are the calls of the source. The calls are words filed in the database; no cut-off is given here.

Experiments:
[1] = test system: RAW264.7; test: Cytoprotective activity against H2O2-induced oxidative stress in mouse RAW264.7 cells assessed as increase in cell viability at 1 pM incubated for 2 hrs prior to H2O2 addition measured after 24 hrs by MTT assay; type: functional, cell-based
How it was run: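 RAW 264.7 macrophages cultured in DMEM with 10% FCS, seeded at 1 x 10^4 cells/mL. Pretreated 2 h with compound (1 pM to 100 nM) before H2O2 at 100 μM. Viability read by MTT (0.5 mg/mL final, 1 h, 37 °C, DMSO lysis, OD 570 nm) relative to vehicle. 2-3 experiments, at least 6 wells per concentration; mean ± SEM.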

[2] = test system: RAW264.7; test: Cytoprotective activity against H2O2-induced oxidative stress in mouse RAW264.7 cells assessed as decrease in caspase-3 activity at 1 pM incubated for 4 hrs prior to H2O2 addition measured after 90 mins by caspase-GloR reagent-based luminescence assay relative to control; type: functional
How it was run: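 RAW 264.7 macrophages were pretreated with compound (1 pM or 1 nM) 4 h before H2O2 100 µM. Medium was replaced with fresh DMEM after 90 min and plates were incubated overnight. Caspase-Glo 3/7 reagent was added and luminescence read after 30 min at room temperature. Mean ± SD, 4-6 replicates.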

[3] = test system: RAW264.7; test: Antiinflammatory activity in mouse RAW264.7 cells assessed as reduction in LPS-induced TNF-alpha production at 1 nM incubated for 2 hrs prior to LPS challenge measured after 8 hrs by ELISA; type: functional
How it was run: (§1)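 RAW 264.7 macrophages were plated at 1×10^5 per well, grown overnight and washed with PBS. Compounds in water (final 1 pM-100 nM, medium with 2% FCS) were added 2 h at 37 °C before E. coli 0111:B4 LPS, 2.5 µg/mL. TNF-α was sampled at 8 h; IL-6 and nitrite (Griess) at 24 h. ELISA was used for cytokines. Values are % of the LPS + medium value in each experiment. Budesonide was the reference. 2-3 experiments, 6 wells per concentration.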

[4] = test system: RAW264.7; test: Antiinflammatory activity in mouse RAW264.7 cells assessed as reduction in LPS-induced nitric oxide production at 1 pM to 100 nM incubated for 2 hrs prior to LPS challenge measured after 24 hrs by Griess assay; type: functional, cell-based; how it was run: as §1
[5] = test system: RAW264.7; test: Antiinflammatory activity in mouse RAW264.7 cells assessed as reduction in LPS-induced TNF-alpha production at 1 pM to 100 nM incubated for 2 hrs prior to LPS challenge measured after 8 hrs by ELISA; type: functional, cell-based; how it was run: as §1
[6] = test system: RAW264.7; test: Antiinflammatory activity in mouse RAW264.7 cells assessed as reduction in LPS-induced IL-6 production at 1 nM incubated for 2 hrs prior to LPS challenge measured after 24 hrs by ELISA; type: functional; how it was run: as §1
[7] = test system: RAW264.7; test: Antiinflammatory activity in mouse RAW264.7 cells assessed as reduction in LPS-induced TNF-alpha production at 100 pM incubated for 2 hrs prior to LPS challenge measured after 8 hrs by ELISA; type: functional; how it was run: as §1
[8] = test system: RAW264.7; test: Antiinflammatory activity in mouse RAW264.7 cells assessed as reduction in LPS-induced nitric oxide production at 1 nM incubated for 2 hrs prior to LPS challenge measured after 24 hrs by Griess assay; type: functional; how it was run: as §1
[9] = test system: RAW264.7; test: Antiinflammatory activity in mouse RAW264.7 cells assessed as reduction in LPS-induced IL-6 production at 100 pM incubated for 2 hrs prior to LPS challenge measured after 24 hrs by ELISA; type: functional; how it was run: as §1
[10] = test system: RAW264.7; test: Antiinflammatory activity in mouse RAW264.7 cells assessed as reduction in LPS-induced nitric oxide production at 100 pM incubated for 2 hrs prior to LPS challenge measured after 24 hrs by Griess assay; type: functional; how it was run: as §1
[11] = test system: RAW264.7; test: Cytoprotective activity against H2O2-induced oxidative stress in mouse RAW264.7 cells assessed as decrease in LDH release at 1 pM incubated for 2 hrs prior to H2O2 addition by colorimetric assay relative to control; type: functional; design: scale not given: the % may be the effect or the level left
How it was run: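 RAW 264.7 cells were seeded and pretreated with compound before H2O2 100 µM, in serum-free medium. Collected medium was centrifuged and incubated with reaction mix 30 min at room temperature. LDH was measured as NADH formation by colorimetric read at 490 nm. n = 8-10 replicates per concentration.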

[12] = test system: RAW264.7; test: Cytoprotective activity against H2O2-induced oxidative stress in mouse RAW264.7 cells assessed as cell viability at 1 nM incubated for 2 hrs prior to H2O2 addition measured after 24 hrs by MTT assay (reference value: 68 to 72.8%); type: functional; conditions: read-out: Activity
[13] = test system: RAW264.7; test: Cytoprotective activity against H2O2-induced oxidative stress in mouse RAW264.7 cells assessed as decrease in LDH release at 1 pM incubated for 2 hrs prior to H2O2 addition by colorimetric assay relative to control; design: scale not given: the % may be the effect or the level left

**Q.** For O=c1c(O)c(-c2ccc(O)c(O)c2)oc2cc(O)cc(O)c12, which Activity [1] is on record?
**A.** Active

**Q.** With Cl.NCCCN1CCc2ccccc21 as the compound, how does the Activity [2] read?
**A.** inactive

**Q.** And the Activity [3]?
**A.** Active

**Q.** What about the Activity [4] of the same compound?
**A.** Active

**Q.** What about the Activity [5] of the same compound?
**A.** Active

**Q.** What about the Activity [6] of the same compound?
**A.** Active

**Q.** And the Activity [7]?
**A.** Active

**Q.** And the Activity [8]?
**A.** Active

**Q.** And the Activity [9]?
**A.** Active

**Q.** And the Activity [10]?
**A.** Active

**Q.** And the Activity [11]?
**A.** 16%

**Q.** What about the viability at 0.001 µM [12] of the same compound?
**A.** 91.9%

**Q.** What about the Activity [13] of the same compound?
**A.** 16%
